Results as given in ChEMBL document CHEMBL2010652, “Synthesis and evaluation of analogues of estrone-3-O-sulfamate as potent steroid sulfatase inhibitors” (Bioorg Med Chem, 2012).

How the values were obtained:
[1] = target: T1, Steryl-sulfatase (Homo sapiens) (UniProt P08842); experiment: Inhibition of steroid sulfatase in human MCF7 cells using [3H]E1S as substrate at 10 uM after 20 hrs by scintillation spectrometry; format: cell-based
T1 sequence (whole entry): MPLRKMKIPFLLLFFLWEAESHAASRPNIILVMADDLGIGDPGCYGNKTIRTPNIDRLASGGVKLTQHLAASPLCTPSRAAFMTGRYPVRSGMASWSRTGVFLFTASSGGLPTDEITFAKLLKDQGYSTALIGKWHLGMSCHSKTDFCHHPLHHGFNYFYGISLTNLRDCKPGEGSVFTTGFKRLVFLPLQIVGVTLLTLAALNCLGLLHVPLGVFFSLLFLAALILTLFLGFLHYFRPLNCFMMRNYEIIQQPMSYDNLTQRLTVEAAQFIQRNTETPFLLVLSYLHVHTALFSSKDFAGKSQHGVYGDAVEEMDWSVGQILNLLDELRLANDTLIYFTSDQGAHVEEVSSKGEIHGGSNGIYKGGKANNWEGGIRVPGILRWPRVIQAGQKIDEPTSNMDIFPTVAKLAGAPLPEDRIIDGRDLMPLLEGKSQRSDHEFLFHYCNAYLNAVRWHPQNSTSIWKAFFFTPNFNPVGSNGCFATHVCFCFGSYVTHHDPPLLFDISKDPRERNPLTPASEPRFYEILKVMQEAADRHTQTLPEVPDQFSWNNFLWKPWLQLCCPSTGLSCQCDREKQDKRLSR
Summary of the method: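 Intact MCF-7 monolayers exposed to inhibitor with [3H]E1S (5 pmol, 60 Ci/mmol) in serum-free minimal essential medium, 20 h at 37 °C. Product estrone split from E1S by toluene partition, with [14C]estrone as recovery marker. 3H and 14C counted by scintillation. E1S hydrolysed calculated from 3H counts, corrected for volumes and 14C recovery, and from substrate specific activity.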

Steryl-sulfatase [2] = target: T2, Steryl-sulfatase (Homo sapiens, UniProt P08842)
T2 sequence (P08842 whole entry): T1 sequence (whole entry)

Steryl-sulfatase [3] = target: T2, Steryl-sulfatase; experiment: Inhibition of steroid sulfatase in human MCF7 cells using [3H]E1S as substrate after 20 hrs by scintillation spectrometry; format: cell-based
Summary of the method: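 Intact MCF-7 monolayers incubated 20 h at 37 °C with [3H]E1S (5 pmol, 7 × 10^5 dpm) in serum-free minimal essential medium, with or without inhibitor (0.1–10 range). Estrone product separated from E1S by toluene partition; [14C]estrone corrected procedural losses. 3H/14C counted by scintillation; E1S hydrolysed calculated from 3H counts and substrate specific activity; IC50 derived.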

[4] = target: T1, Steryl-sulfatase (Homo sapiens); settings: MCF7, 0.01 uM
Rattus norvegicus [5] = experiment: Inhibition of steroid sulfatase in rat liver at 10 mg/kg, po; format: functional
Rattus norvegicus [6] = experiment: Inhibition of steroid sulfatase in rat liver at 10 mg/kg, sc; format: functional; settings: route subcutaneous
Rattus norvegicus [7] = experiment: Inhibition of steroid sulfatase in rat liver at 10 mg/kg, po administered as single dose measured up to 7 days; format: functional; settings: 168 h
Rattus norvegicus [8] = experiment: Inhibition of steroid sulfatase in rat liver at 10 mg/kg, sc administered as single dose measured up to 7 days; format: functional; settings: 168 h, route subcutaneous

Compound | IC50 (Steryl-sulfatase [2]) | IC50 (Steryl-sulfatase [3]) | other results
C=CCc1cc2c(c(CC=C)c1OS(N)(=O)=O)CC[C@@H]1[C@@H]2CC[C@]2(C)C(=O)CC[C@@H]12 | > 10000 nM |  | inhibition [1]: < 10%
CCCc1c(OS(N)(=O)=O)ccc2c1CC[C@@H]1[C@@H]2CC[C@]2(C)C(=O)CC[C@@H]12 | > 10000 nM |  | inhibition [1]: < 10%
C[C@]12CC[C@@H]3c4cc(I)c(OS(N)(=O)=O)cc4CC[C@H]3[C@@H]1CCC2=O |  | 0.81 nM | 
C[C@]12CC[C@@H]3c4cc5c(cc4CC[C@H]3[C@@H]1CCC2=O)OS(=O)(=O)N5 | > 10000 nM |  | 
CCCc1cc2c(cc1OS(N)(=O)=O)CC[C@@H]1[C@@H]2CC[C@]2(C)C(=O)CC[C@@H]12 | 2900 nM | 236 nM | 
CCc1cc2c(cc1OS(N)(=O)=O)CC[C@@H]1[C@@H]2CC[C@]2(C)C(=O)CC[C@@H]12 | 820 nM |  | 
C=CCc1cc2c(cc1OS(N)(=O)=O)CC[C@@H]1[C@@H]2CC[C@]2(C)C(=O)CC[C@@H]12 | 2500 nM | 37 nM | 
Cc1cc2c(cc1OS(N)(=O)=O)CC[C@@H]1[C@@H]2CC[C@]2(C)C(=O)CC[C@@H]12 | > 10000 nM |  | 
C[C@]12CC[C@@H]3c4cc([N+](=O)[O-])c(OS(N)(=O)=O)cc4CC[C@H]3[C@@H]1CCC2=O | 70 nM | 8.3 nM | 
C[C@@]12CCC[C@H]1[C@@H]1CCc3cc(OS(N)(=O)=O)ccc3[C@H]1CC2 | 199 nM |  | inhibition [4]: 97%
C[C@]12CC[C@@H]3c4ccc(OS(N)(=O)=O)cc4CC[C@H]3[C@@H]1CCC2=O [EMATE] | 18 nM | 0.83 nM | inhibition in vivo at 10 mg/kg (Rattus norvegicus [5]): 99%; inhibition in vivo at 10 mg/kg (Rattus norvegicus [6]): 99%; inhibition in vivo at 10 mg/kg (Rattus norvegicus [7]): > 95%; inhibition in vivo at 10 mg/kg (Rattus norvegicus [8]): > 95%
C[C@]12CC[C@@H]3c4ccc5c(c4CC[C@H]3[C@@H]1CCC2=O)NS(=O)(=O)O5 | > 10000 nM |  | 
C[C@]12CC[C@@H]3c4cc(F)c(OS(N)(=O)=O)cc4CC[C@H]3[C@@H]1CCC2=O | 5.6 nM | 0.62 nM | 
C[C@]12CC[C@@H]3c4cc(C(F)F)c(OS(N)(=O)=O)cc4CC[C@H]3[C@@H]1CCC2=O | 0.1 nM |  | 
C[C@]12CC[C@@H]3c4cc(Cl)c(OS(N)(=O)=O)cc4CC[C@H]3[C@@H]1CCC2=O | 3.4 nM | 0.44 nM | 
C[C@]12CC[C@@H]3c4ccc(OS(N)(=O)=O)c(Br)c4CC[C@H]3[C@@H]1CCC2=O | 1200 nM | 42 nM | 
C[C@]12CC[C@@H]3c4cc(C#N)c(OS(N)(=O)=O)cc4CC[C@H]3[C@@H]1CCC2=O | 5.2 nM | 1.2 nM | 
C[C@]12CC[C@@H]3c4ccc(OS(N)(=O)=O)c([N+](=O)[O-])c4CC[C@H]3[C@@H]1CCC2=O | 0.8 nM | 0.01 nM | 
C[C@]12CC[C@@H]3c4cc(Br)c(OS(N)(=O)=O)cc4CC[C@H]3[C@@H]1CCC2=O |  | 0.11 nM | 
CN1c2cc3c(cc2OS1(=O)=O)CC[C@@H]1[C@@H]3CC[C@]2(C)C(=O)CC[C@@H]12 | > 10000 nM |  | 
CCCc1cc2c(c(CCC)c1OS(N)(=O)=O)CC[C@@H]1[C@@H]2CC[C@]2(C)C(=O)CC[C@@H]12 | > 10000 nM |  | inhibition [1]: < 10%
